In one assay the test system is DU-145. Kind of assay: Cytotoxicity against human DU145 cells after 72 hrs by XTT assay. It is filed as functional, cell-based. The following applies: DU-145, 24 h, in the assay text read “after 24 hrs” for “after 72 hrs”. For orientation: Tetrazolium assays rely on reduction of a dye to a coloured formazan, in cell work by metabolically active cells.
A further assay relates to LNCaP. Kind of assay: Cytotoxicity against human LNCAP cells after 72 hrs by XTT assay. It is filed as functional, cell-based. The following applies: 24 h, in the assay text read “after 24 hrs” for “after 72 hrs”. The gist of the method:
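Prostate cancer cells in RPMI-1640 with 10% FBS, 37 °C, 5% CO2, grown to 70–80% confluence and treated at 0.1–100 µM for 24, 48 and 72 h. XTT labeling for 4 h at 37 °C, absorbance 450 nm (reference 650 nm) against control wells. IC50 derived from the mean of eight wells; taxol and cisplatin served as positive controls.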

Here are results for 1 compound from ChEMBL document CHEMBL1154279, “Cytotoxic compounds from the stems of Cinnamomum tenuifolium” (J Nat Prod, 2009).

Consider `C=C1OC(=O)/C(=C\CCCCCCCCCCCCCCCCCCCCCCCCCC)[C@@H]1O` [TENUIFOLIDE A], for which the IC50 came to 211 µM in the assay on DU-145 and 450 µM with LNCaP.

One may read the IC50 as the point on the concentration scale where inhibition reaches its midpoint. A lower IC50 goes with greater potency.
